Experimental data taken from ChEMBL document CHEMBL5257036, “Benzophenone-nucleoside derivatives as telomerase inhibitors: Design, synthesis and anticancer evaluation in vitro and in vivo” (Eur J Med Chem, 2016).
pIC50: −log10 of the molar value. Active and inactive are the calls of the source. The calls are words filed in the database; no cut-off is given here.

Key:
SMMC-7721 = experiment: Antiproliferative activity against human SMMC-7721 cells measured after 48 hrs by MTT assay; format: functional, cell-based; details: SMMC-7721, 48 h
Summary of the method: (§1)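 Cells grown to log phase in RPMI 1640 with 10% FBS, seeded at 3 × 10⁴ cells/mL, and preincubated 24 h at 37 °C, 5% CO₂. Compounds were added at pre-set concentrations to 6 wells each, with doxorubicin as reference, and exposed for 48 h. MTT was then added and absorbance read at 570 nm.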

HeLa = experiment: Antiproliferative activity against human HeLa cells measured after 48 hrs by MTT assay; format: functional, cell-based; summary of the method: as §1
HepG2 [1] = experiment: Antiproliferative activity against human HepG2 cells measured after 48 hrs by MTT assay; format: functional, cell-based; details: HepG2, 48 h; summary of the method: as §1
SGC-7901 [2] = experiment: Antiproliferative activity against human SGC-7901 cells measured after 48 hrs by MTT assay; format: functional, cell-based; details: SGC-7901, 48 h; summary of the method: as §1
[3] = target: Telomerase reverse transcriptase (Homo sapiens, UniProt O14746); experiment: Inhibition of telomerase activity in human SGC-7901 cells incubated for 24 hrs by TRAP-PCR-ELISA assay; format: cell-based
Telomerase reverse transcriptase, sequence (O14746 whole entry): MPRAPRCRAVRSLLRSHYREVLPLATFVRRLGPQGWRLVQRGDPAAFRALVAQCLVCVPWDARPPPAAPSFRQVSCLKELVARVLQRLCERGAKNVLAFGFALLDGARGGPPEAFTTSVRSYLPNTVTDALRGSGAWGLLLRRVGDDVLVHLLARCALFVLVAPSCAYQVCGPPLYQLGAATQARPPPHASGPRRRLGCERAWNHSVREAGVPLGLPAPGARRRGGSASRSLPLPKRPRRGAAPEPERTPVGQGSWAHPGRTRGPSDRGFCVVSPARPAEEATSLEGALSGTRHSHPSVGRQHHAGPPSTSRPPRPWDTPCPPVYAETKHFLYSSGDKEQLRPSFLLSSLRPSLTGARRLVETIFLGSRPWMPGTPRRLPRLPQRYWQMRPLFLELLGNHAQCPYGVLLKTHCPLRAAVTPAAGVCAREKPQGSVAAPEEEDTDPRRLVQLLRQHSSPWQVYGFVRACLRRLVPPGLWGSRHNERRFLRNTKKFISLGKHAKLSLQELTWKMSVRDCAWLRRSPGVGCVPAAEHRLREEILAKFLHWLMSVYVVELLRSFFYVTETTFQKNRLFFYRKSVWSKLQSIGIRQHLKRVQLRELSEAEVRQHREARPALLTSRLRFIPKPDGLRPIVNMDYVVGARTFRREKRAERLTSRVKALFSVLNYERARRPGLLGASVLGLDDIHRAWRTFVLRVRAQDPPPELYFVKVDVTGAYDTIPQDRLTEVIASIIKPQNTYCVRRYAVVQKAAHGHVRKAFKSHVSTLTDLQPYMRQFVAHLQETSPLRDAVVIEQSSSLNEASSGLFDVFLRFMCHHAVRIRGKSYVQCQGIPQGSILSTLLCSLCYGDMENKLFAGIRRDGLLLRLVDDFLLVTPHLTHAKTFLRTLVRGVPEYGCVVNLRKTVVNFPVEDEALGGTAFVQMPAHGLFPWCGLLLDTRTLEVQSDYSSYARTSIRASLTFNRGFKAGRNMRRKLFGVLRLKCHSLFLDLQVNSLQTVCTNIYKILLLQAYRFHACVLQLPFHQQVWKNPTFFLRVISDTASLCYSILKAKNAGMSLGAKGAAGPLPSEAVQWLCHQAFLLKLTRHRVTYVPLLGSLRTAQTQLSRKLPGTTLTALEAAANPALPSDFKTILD
Summary of the method: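 Extract was mixed with TRAP reaction mix, incubated 25 °C for 30 min, then 35 PCR cycles (94/50/72 °C). Products detected by anti-DIG-peroxidase ELISA at 490 nm; mean ± SD.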

SGC-7901 [4] = experiment: Induction of apoptosis in human SGC-7901 cells assessed as necrotic cells at 2 uM incubated for 48 hrs by Annexin V-FITC/propidium iodide staining based flow cytometry (reference value: 0.067%); format: functional
Summary of the method: (§2)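 SGC-7901 cells treated 48 h at three concentrations; untreated cells served as control. Harvested cells were suspended in annexin-binding buffer (1 × 10⁶ cells/mL), incubated with annexin V-FITC for 15 min, then PI for 5 min at 4 °C in the dark, and analysed immediately by flow cytometry. Quadrants scored necrotic/late apoptotic, early apoptotic and normal cells. At least 3 runs.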

HepG2 [5] = experiment: Antitumor activity against human HepG2 cells xenografted in Kunming mouse assessed as reduction in tumor weight at 60 mg/kg, po administered once daily for consecutive 10 days (reference value: 2.01+/-0.09g); format: functional; details: time 10 day
Summary of the method: (§3)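 Kunming mice (SPF, male or female, 20 ± 2 g) inoculated subcutaneously in the right front armpit with seven-day-old ascites (0.2 mL, 2 × 10⁶ cells). After 24 h, randomized into groups of 10 and weighed. Dosed by oral gavage at 60 mg/kg/day or given normal saline (10 mL/kg) once daily for ten days. Killed on day 11 and tumors weighed. Inhibition rate = (Wcontrol − Wtreated)/Wcontrol × 100%.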

SGC-7901 [6] = experiment: Induction of cell cycle arrest in human SGC-7901 cells assessed as accumulation in G2 phase at 1 uM incubated for 48 hrs by PI staining based flow cytometry analysis (reference value: 24.6%); format: functional
SGC-7901 [7] = experiment: Induction of cell cycle arrest in human SGC-7901 cells assessed as accumulation in S phase at 4 uM incubated for 48 hrs by PI staining based flow cytometry analysis (reference value: 37.4%); format: functional
SGC-7901 [8] = experiment: Induction of apoptosis in human SGC-7901 cells assessed as late apoptotic cells at 4 uM incubated for 48 hrs by Annexin V-FITC/propidium iodide staining based flow cytometry (reference value: 1.11%); format: functional; summary of the method: as §2
SGC-7901 [9] = experiment: Induction of cell cycle arrest in human SGC-7901 cells assessed as accumulation in G2 phase at 2 uM incubated for 48 hrs by PI staining based flow cytometry analysis (reference value: 24.6%); format: functional
SGC-7901 [10] = experiment: Induction of cell cycle arrest in human SGC-7901 cells assessed as accumulation in G1 phase at 2 uM incubated for 48 hrs by PI staining based flow cytometry analysis (reference value: 38.1%); format: functional
SGC-7901 [11] = experiment: Induction of cell cycle arrest in human SGC-7901 cells assessed as accumulation in S phase at 2 uM incubated for 48 hrs by PI staining based flow cytometry analysis (reference value: 37.4%); format: functional
[12] = Toxicity in Kunming mouse xenografted with […] cells assessed as body weight at 60 mg/kg, po administered once daily for consecutive 10 days (reference value: 19.15 to 19.87g); format: organism-based; details: in vivo, 240 h, time 10 day; summary of the method: as §3
SGC-7901 [13] = experiment: Induction of cell cycle arrest in human SGC-7901 cells assessed as accumulation in G2 phase at 4 uM incubated for 48 hrs by PI staining based flow cytometry analysis (reference value: 24.6%); format: functional
SGC-7901 [14] = experiment: Induction of apoptosis in human SGC-7901 cells assessed as late apoptotic cells at 2 uM incubated for 48 hrs by Annexin V-FITC/propidium iodide staining based flow cytometry (reference value: 1.11%); format: functional; summary of the method: as §2
CCRF S-180 [15] = experiment: Antitumor activity against mouse S180 cells allografted in Kunming mouse assessed as tumor growth inhibition at 60 mg/kg, po administered once daily for consecutive 10 days; format: functional; details: CCRF S-180, 240 h, time 10 day, read-out: TGI; summary of the method: as §3
SGC-7901 [16] = experiment: Induction of apoptosis in human SGC-7901 cells assessed as early apoptotic cells at 1 uM incubated for 48 hrs by Annexin V-FITC/propidium iodide staining based flow cytometry (reference value: 2.12%); format: functional; summary of the method: as §2
SGC-7901 [17] = experiment: Induction of apoptosis in human SGC-7901 cells assessed as early apoptotic cells at 4 uM incubated for 48 hrs by Annexin V-FITC/propidium iodide staining based flow cytometry (reference value: 2.12%); format: functional; summary of the method: as §2
SGC-7901 [18] = experiment: Induction of apoptosis in human SGC-7901 cells assessed as necrotic cells at 4 uM incubated for 48 hrs by Annexin V-FITC/propidium iodide staining based flow cytometry (reference value: 0.067%); format: functional; summary of the method: as §2
SGC-7901 [19] = experiment: Induction of apoptosis in human SGC-7901 cells assessed as early apoptotic cells at 2 uM incubated for 48 hrs by Annexin V-FITC/propidium iodide staining based flow cytometry (reference value: 2.12%); format: functional; summary of the method: as §2
SGC-7901 [20] = experiment: Induction of apoptosis in human SGC-7901 cells assessed as viable cells at 2 uM incubated for 48 hrs by Annexin V-FITC/propidium iodide staining based flow cytometry (reference value: 96.7%); format: functional; details: read-out: Activity; summary of the method: as §2
SGC-7901 [21] = experiment: Induction of apoptosis in human SGC-7901 cells assessed as necrotic cells at 1 uM incubated for 48 hrs by Annexin V-FITC/propidium iodide staining based flow cytometry (reference value: 0.067%); format: functional; summary of the method: as §2
SGC-7901 [22] = experiment: Induction of apoptosis in human SGC-7901 cells assessed as late apoptotic cells at 1 uM incubated for 48 hrs by Annexin V-FITC/propidium iodide staining based flow cytometry (reference value: 1.11%); format: functional; summary of the method: as §2
[23] = Toxicity in Kunming mouse allografted with mouse S180 cells assessed as body weight at 60 mg/kg, po administered once daily for consecutive 10 days (reference value: 19.38 to 19.99g); format: organism-based, CCRF S-180; details: in vivo, 240 h, time 10 day; summary of the method: as §3
SGC-7901 [24] = experiment: Induction of cell cycle arrest in human SGC-7901 cells assessed as accumulation in G1 phase at 1 uM incubated for 48 hrs by PI staining based flow cytometry analysis (reference value: 38.1%); format: functional
SGC-7901 [25] = experiment: Induction of apoptosis in human SGC-7901 cells assessed as viable cells at 4 uM incubated for 48 hrs by Annexin V-FITC/propidium iodide staining based flow cytometry (reference value: 96.7%); format: functional; details: read-out: Activity; summary of the method: as §2
SGC-7901 [26] = experiment: Induction of cell cycle arrest in human SGC-7901 cells assessed as accumulation in S phase at 1 uM incubated for 48 hrs by PI staining based flow cytometry analysis (reference value: 37.4%); format: functional
SGC-7901 [27] = experiment: Induction of apoptosis in human SGC-7901 cells assessed as viable cells at 1 uM incubated for 48 hrs by Annexin V-FITC/propidium iodide staining based flow cytometry (reference value: 96.7%); format: functional; details: read-out: Activity; summary of the method: as §2
CCRF S-180 [28] = experiment: Antitumor activity against mouse S180 cells allografted in Kunming mouse assessed as reduction in tumor weight at 60 mg/kg, po administered once daily for consecutive 10 days (reference value: 2.02+/-0.19g); format: functional; details: time 10 day; summary of the method: as §3
HepG2 [29] = experiment: Antitumor activity against human HepG2 cells xenografted in Kunming mouse assessed as tumor growth inhibition at 60 mg/kg, po administered once daily for consecutive 10 days; format: functional; details: HepG2, 240 h, time 10 day, read-out: TGI; summary of the method: as §3
SGC-7901 [30] = experiment: Induction of cell cycle arrest in human SGC-7901 cells assessed as accumulation in G1 phase at 4 uM incubated for 48 hrs by PI staining based flow cytometry analysis (reference value: 38.1%); format: functional
SGC-7901 [31] = experiment: Induction of mitochondrial membrane potential loss in human SGC-7901 cells assessed as increase in green fluorescence intensity at 1 to 4 uM incubated for 48 hrs by JC-1 staining based flow cytometry; format: functional, cell-based; details: dose 1-4 µM
Summary of the method: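 Gastric cancer cells seeded at 2 × 10⁵ per well and treated 48 h at […]. Cells were detached with 0.5% trypsin, stained with JC-1 for 0.5 h at 37 °C, 5% CO₂ in the dark, washed twice in JC-1 buffer, and analysed by flow cytometry. Read-out was red aggregate versus green monomer fluorescence. At least 3 runs.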

`COc1ccc(C(=O)c2cc(OC)c(OC)c(OC)c2)cc1OCC(=O)OC[C@@H]1C=C[C@H](n2cc(C)c(=O)[nH]c2=O)O1` showed a pIC50 (SMMC-7721) of 4.67, a pIC50 (HeLa) of 4.89 and a pIC50 (HepG2 [1]) of 4.83. The pIC50 (SGC-7901 [2]) was 4.63.
Compound `COc1cc(OC)c(C(=O)c2ccc(OC)c(OC(=O)CCC(=O)OC[C@@H]3C=C[C@H](n4cc(C)c(=O)[nH]c4=O)O3)c2)cc1OC` has a pIC50 (SMMC-7721) of 5.54, a pIC50 (HeLa) of 5.58 and a pIC50 (HepG2 [1]) of 5.16. For the same compound, the pIC50 [3] was 5.19 and the pIC50 (SGC-7901 [2]) was 5.64.
Compound `COc1cccc(C(=O)c2ccc(OC)c(OC(=O)CCC(=O)OC[C@@H]3C=C[C@H](n4cc(C)c(=O)[nH]c4=O)O3)c2)c1` has an Activity (SGC-7901 [4]) of 0.282%, an Activity (HepG2 [5]) of 1.04 g and a pIC50 (SMMC-7721) of 6.09. The Activity (SGC-7901 [6]) was 30%, the Activity (SGC-7901 [7]) was 23.2% and the Activity (SGC-7901 [8]) was 33.2%. It also gave an Activity (SGC-7901 [9]) of 42.6%, an Activity (SGC-7901 [10]) of 28.5% and an Activity (SGC-7901 [11]) of 28.9%. The Activity [12] was 26.34 g, the Activity (SGC-7901 [13]) was 60.9% and the pIC50 (HeLa) was 5.80. It also gave an Activity (SGC-7901 [14]) of 19.7%, an inhibition in vivo at 60 mg/kg (CCRF S-180 [15]) of 40.6% and a pIC50 (HepG2 [1]) of 5.50. For the same compound, the Activity (SGC-7901 [16]) was 7.34%, the Activity (SGC-7901 [17]) was 26.4% and the Activity (SGC-7901 [18]) was 0.3%. For the same compound, the Activity (SGC-7901 [19]) was 18.3%, the pIC50 [3] was 5.15 and the viability at 2 µM (SGC-7901 [20]) was 61.8%. For the same compound, the Activity (SGC-7901 [21]) was 0.07%, the Activity (SGC-7901 [22]) was 5.96% and the Activity [23] was 24.25 g. For the same compound, the Activity (SGC-7901 [24]) was 32.9%, the viability at 4 µM (SGC-7901 [25]) was 40.2% and the Activity (SGC-7901 [26]) was 37.1%. For the same compound, the viability at 1 µM (SGC-7901 [27]) was 86.6%, the Activity (CCRF S-180 [28]) was 1.2 g and the inhibition in vivo at 60 mg/kg (HepG2 [29]) was 48.5%. For the same compound, the Activity (SGC-7901 [30]) was 15.8%, the Activity (SGC-7901 [31]) was “Active” and the pIC50 (SGC-7901 [2]) was 6.11.
In the case of `COc1ccc(C(=O)c2ccc(F)cc2)cc1OC(=O)CCC(=O)OC[C@@H]1C=C[C@H](n2cc(C)c(=O)[nH]c2=O)O1`, the pIC50 (SMMC-7721) was 4.65, the pIC50 (HeLa) was 4.75 and the pIC50 (HepG2 [1]) was 4.69. The pIC50 (SGC-7901 [2]) was 5.08.
In the case of `COc1ccc(C(=O)c2cccc(Cl)c2)cc1OC(=O)CCC(=O)OC[C@@H]1C=C[C@H](n2cc(C)c(=O)[nH]c2=O)O1`, the pIC50 (SMMC-7721) was 5.49, the pIC50 (HeLa) was 5.19 and the pIC50 (HepG2 [1]) was 4.96. The pIC50 (SGC-7901 [2]) was 5.38.
Compound `COc1ccc(C(=O)c2ccccc2OC)cc1OCC(=O)OC[C@@H]1C=C[C@H](n2cc(C)c(=O)[nH]c2=O)O1` has a pIC50 (SMMC-7721) of 4.49 and a pIC50 (HeLa) of 4.52.
